An excerpt weighted towards active compounds, which were near 1.5% of everything screened.
CHT allo act = allosterically activates the human high affinity choline transporter. Q9GZV3. CHT-expressing cells, membrane potential dye, choline EC20; active compounds read high; LV-AA mutant CHT in HEK293 cells. B-score at 10 µM. 0.49% of 310,000 active. AID 488977;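 active = initial fluorescence not abnormally high and integrated response B-score, plate-corrected, over 3 SD above library mean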
Target sequence (Q9GZV3 whole entry, looked up): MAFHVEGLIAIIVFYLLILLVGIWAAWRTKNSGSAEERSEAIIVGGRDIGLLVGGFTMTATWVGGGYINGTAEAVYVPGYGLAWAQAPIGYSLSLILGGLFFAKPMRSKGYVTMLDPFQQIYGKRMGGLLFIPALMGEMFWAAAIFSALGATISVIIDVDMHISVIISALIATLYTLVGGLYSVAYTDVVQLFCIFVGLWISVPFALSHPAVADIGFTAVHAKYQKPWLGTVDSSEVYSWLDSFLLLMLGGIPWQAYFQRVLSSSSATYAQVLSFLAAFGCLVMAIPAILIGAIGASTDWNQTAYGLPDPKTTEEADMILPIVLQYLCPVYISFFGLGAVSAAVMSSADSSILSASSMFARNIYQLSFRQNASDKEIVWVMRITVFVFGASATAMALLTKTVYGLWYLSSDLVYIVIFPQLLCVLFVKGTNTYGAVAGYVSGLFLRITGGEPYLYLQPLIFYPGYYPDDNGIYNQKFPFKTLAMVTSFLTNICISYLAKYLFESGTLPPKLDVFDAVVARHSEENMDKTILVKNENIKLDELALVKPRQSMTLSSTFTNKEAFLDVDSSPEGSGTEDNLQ
VLA-4 inh = inhibition in a human VLA-4 binding assay. 0.2% of 330,000 active. VLA-4 expressing cells, ligand binding flow cytometry. AID 2557. P13612. inhibition, % (about 7 µM as worked out from the volumes in the protocol); in the data active = inhibition above about 50%
T cell HTS = T cell immune modulation candidate; 2C CD8+ T cell-vesicle binding, flow cytometry; active compounds read low; response (vesicle binding), % at 7 µM; 0.068% of 330,000 active; AID 2052;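 active = response, share of CD8 T cells binding vesicles, and their 90th percentile fluorescence all below set limits, cut at about 80% in these data, passing the limit was not always enough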;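 also: values below 100% mean blocked vesicle binding to the CD8+ T cells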
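Material: 2C TCR transgenic mouse naive CD8+ T cells, MACS-purified. Also added: QL9-charged Drosophila Ld/ICAM-1/B7-1 vesicles. Timing: binding 1.5 h at 37 °C. Measured by: high-throughput flow cytometry with anti-B7-1 and anti-CD8 staining. Read-out: percent CD8+ FL2 mean versus row control. Controls: Unloaded micro-vesicles (low), QL9 vesicles with 0.7% DMSO (high).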
CHT inh = inhibits the human high affinity choline transporter. Q9GZV3. CHT-expressing cells, membrane potential dye, choline response; active compounds read low. B-score at 10 µM. 0.86% of 310,000 active;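 active = B-score over 3 SD under the library average, and starting fluorescence ratio not unusually high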;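 also: choline stimulus applied at its EC90 after an EC20 pre-addition; B-score computed on integrated fluorescence ratio after choline addition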
An asterisk follows results filed as active; i = inactive; / = no result given.

SMILES	CHT allo act	VLA-4 inh	T cell HTS	CHT inh
C/C(=N\NC(=O)c1ccc(Br)cc1)C1C(=O)c2ccccc2C1=O	i	19	785	-6.9*
CCN(CC)CCN(C(=O)Cn1nnc(-c2ccc(C)o2)n1)C(C(=O)NC(C)(C)C)c1cccs1 (centres undefined)	i	-1	258	i
CCCC(=O)Nc1ccc(Cl)c(NC(=O)c2cccnc2)c1	i	31	0.0*	i
O=C(/C=C/c1c(Cl)cccc1Cl)Nc1ccncc1	i	0	0.0*	i
O=C(c1ccc(NC(=O)C(c2ccccc2)c2ccccc2)cc1)c1ccc(C(=O)O)c(C(=O)O)c1	i	19	314	i
COc1ccc(NC(=O)/C(C#N)=C/c2ccc(Sc3nncn3C)c([N+](=O)[O-])c2)cc1	i	52*	392	i
O=C(COc1ccc(/C=N/NC(=O)c2ccccc2)cc1)Nc1ccc([N+](=O)[O-])cc1	i	0	211	i
CC1(C)OC2C(O1)[C@@H](CO)O[C@H]2n1cnc2c(N)ncnc21 (some centres undefined)	i	-8	823	i
Cc1nc(NCCc2ccccc2)c2oc3ccccc3c2n1	6.3*	10	436	i
COc1cc(CNCCc2ccc(S(N)(=O)=O)cc2)ccc1OCC(=O)N1CCCCC1	i	-7	79*	i
COc1ccc(-c2csc(NC(=O)c3ccccc3Br)c2C(=O)O)cc1	i	3	174	-6.2*
Cn1nc(C(=O)NC2CCCCC2)c2c1-c1ccccc1SC2	i	-35	526	i
C#CCOCCOCCOCCNc1nc(N2CCN(C(=O)[C@H](CCCCN)n3cc(C(N)CO)nn3)CC2)nc(N2CCN(C(=O)[C@H](CCCCN)n3cc(C(N)COC(=O)C(F)(F)F)nn3)CC2)n1 (some centres undefined)	7.1*	18	498	i
CCOc1ccc(CCNC(=O)COC(=O)c2cccc(S(=O)(=O)N3CCOCC3)c2)cc1OCC	i	-1	252	i
O=C(c1cccc(C(F)(F)F)c1)N(c1ccccn1)C1CCCCC1	i	9	340	i
O=[N+]([O-])c1cc(Cl)cc(/C=N/NC(=S)Nc2ccc(S(=O)(=O)N3CCOCC3)cc2)c1O	i	7	812	-8.8*
c1ccc(NCc2nc3ccccc3n2CCOc2ccccc2)cc1	i	0	455	i
CCN(C(=O)C1CCCN1S(=O)(=O)c1ccc2c(c1)n(C)c(=O)c(=O)n2C)c1ccccc1 (centres undefined)	i	6	32*	i
CN(C(=O)C1CCCN(c2ncnc3c2nc2n3CCCCC2)C1)c1cccc(Cl)c1 (centres undefined)	i	-16	215	i
O=C(O)c1cccc(N/N=C(\N=Nc2ccccc2)c2ccccc2)c1	i	19	i	-6.4*
COc1cc(NC(=O)C2CC(c3cccc(OC)c3OC)=NO2)cc(OC)c1OC (centres undefined)	i	13	178	i
O=C(COC(=O)c1ccccc1NCCO)Nc1cccc(S(=O)(=O)NC2=NCCCCC2)c1	i	15	690	i
COc1cccc(OC)c1C(=O)Nc1ccc(S(=O)(=O)Nc2cc(C)nc(C)n2)cc1	i	13	656	-5.3*
COc1ccccc1CCNS(=O)(=O)CCNC(=O)c1ccc2c(c1)OCO2	i	-2	275	i
O=C(Nc1ccncc1)Nc1ccncc1	10*	-1	264	i
SMILES	CHT allo act	VLA-4 inh	T cell HTS	CHT inh
CCOc1ccc(NS(=O)(=O)c2cc(C(=O)N(CC)CC(=O)NCc3cccs3)ccc2C)cc1	i	12	204	i
Cc1ccccc1NC(=O)Cc1nc(COC(=O)c2cccc([N+](=O)[O-])c2)cs1	i	-8	461	i
Cc1[nH]n(-c2ccc(Br)cc2)c(=O)c1/C=N/NC(=O)c1ccccc1	i	1	209	-5.4*
Nc1nnc(SCCOc2ccc(Br)cc2)s1	i	11	0.0*	i
Cc1cc(C)n(C(=O)c2sc3cc(F)ccc3c2Cl)n1	i	2	0.0*	i
Cc1ccccc1N=C1c2cc([N+](=O)[O-])ccc2-c2ncccc21	9.7*	10	230	i
Cc1nn(-c2ccc(Cl)cc2)c2[nH]c(CCl)cc(=O)c12	i	-7	182	-9.4*
C=CCn1c(SCc2ccc(Cl)cc2)nc2c1c(=O)[nH]c(=O)n2C	i	4	128	i
Cc1ccc(-c2nc(CS(=O)(=O)CC(=O)NC3CCCCCC3)c(C)o2)cc1	i	3	282	i
CCC(C(=O)NCCCN1CCN(C)CC1)n1nc(C)n2c(cc3occc32)c1=O (centres undefined)	i	7	213	i
Cc1ccc(CN(CC(O)COc2cccc3[nH]cc(C)c23)C(C)(C)C)cc1 (centres undefined)	i	-18	210	i

Screening results (PubChem BioAssay)
